Source: ChEMBL document CHEMBL3091366, “New 5-Aryl-1H-imidazoles display in vitro antitumor activity against apoptosis-resistant cancer models, including melanomas, through mitochondrial targeting” (J Med Chem, 2013)
pIC50: −log10 of the molar value.

Columns and labels:
PC-3 = assay: Cytotoxicity against apoptotic-sensitive human PC3 cells assessed as growth inhibition after 72 hrs by MTT-based colorimetric assay; format: functional, cell-based; conditions: Homo sapiens, PC-3, 72 h
Method in brief: (§1)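 MTT colorimetric assay, 72 h exposure to the fumarate salt. Read-out is reduction of MTT to formazan by living cells. IC50 is the concentration that reduces the whole cell population by 50%. Six replicates per condition. Where compounds were not tested on every line, apoptosis-sensitive lines were PC3, MCF-7, LoVo and B16F10, and apoptosis-resistant lines were U373, T98G, A549 and SK-MEL-28.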

MCF7 = assay: Cytotoxicity against apoptotic-sensitive human MCF7 cells assessed as growth inhibition after 72 hrs by MTT-based colorimetric assay; format: functional, cell-based; conditions: Homo sapiens, MCF7, 72 h; method in brief: as §1
LoVo = assay: Cytotoxicity against apoptotic-sensitive human LoVo cells assessed as growth inhibition after 72 hrs by MTT-based colorimetric assay; format: functional, cell-based; conditions: Homo sapiens, LoVo, 72 h; method in brief: as §1
SK-MEL-28 = assay: Cytotoxicity against apoptotic-resistant human SK-MEL-28 cells assessed as growth inhibition after 72 hrs by MTT-based colorimetric assay; format: functional, cell-based; conditions: Homo sapiens, SK-MEL-28, 72 h; method in brief: as §1
A549 = assay: Cytotoxicity against apoptotic-resistant human A549 cells assessed as growth inhibition after 72 hrs by MTT-based colorimetric assay; format: functional, cell-based; conditions: Homo sapiens, A549, 72 h; method in brief: as §1
T98G = assay: Cytotoxicity against apoptotic-resistant human T98G cells assessed as growth inhibition after 72 hrs by MTT-based colorimetric assay; format: functional, cell-based; conditions: Homo sapiens, T98G, 72 h; method in brief: as §1
[1] = Cytotoxicity against apoptotic-resistant human U373 cells assessed as growth inhibition after 72 hrs by MTT-based colorimetric assay; format: functional, cell-based, U-373MG ATCC; conditions: Homo sapiens, U373 MG, 72 h; method in brief: as §1
B16-F10 = assay: Cytotoxicity against apoptotic-sensitive mouse B16F10 cells assessed as growth inhibition after 72 hrs by MTT-based colorimetric assay; format: functional, cell-based; conditions: B16-F10, 72 h; method in brief: as §1

| SMILES | pIC50 (PC-3) | pIC50 (MCF7) | pIC50 (LoVo) | pIC50 (SK-MEL-28) | pIC50 (A549) | pIC50 (T98G) | pIC50 [1] | pIC50 (B16-F10) |
| --- | --- | --- | --- | --- | --- | --- | --- | --- |
| C=CCCCCOc1ccc(OC)cc1-c1cnc(OCCC=C)n1C | 4.37 | 4.43 | 4.48 | 4.21 | 4.37 | 4.13 | 4.17 |  |
| COc1ccccc1-c1cnc(OCC(F)(F)C(F)(F)C(F)(F)C(F)(F)C(F)(F)F)n1C | 4.14 | 4.20 | 4.29 | 4.18 | 4.08 | 4.11 |  | 4.42 |
| C=CCCCCOc1ccccc1-c1cnc(OCCC=C)n1C | 4.72 | 5.10 | 4.92 | 4.77 | 5.05 | 4.54 | 4.48 |  |
| C#CCCCCOc1ncc(-c2ccccc2OC)n1C | 4.68 | 5.00 | 4.96 | 4.42 | 4.66 | 4.46 |  | 4.47 |
| COc1ccccc1-c1cnc(OC)n1C | < 4.00 | < 4.00 | 4.14 | < 4.00 | < 4.00 | < 4.00 | < 4.00 |  |
| Cn1c2cnc1OCCCCCCCCOc1ccc(F)cc1-2 | 4.28 | 4.28 | 4.37 | 4.14 | 4.24 | 4.11 | 4.14 |  |
| C=CCCCCOc1ncc(-c2cc(Cl)ccc2OC)n1C | 4.49 | 4.60 | 4.55 | 4.55 | 4.47 | 4.32 |  | 4.54 |
| C=CCCCCOc1ccccc1-c1cnc(S(=O)(=O)c2ccccc2)n1C | 4.48 | 4.60 | 4.57 | 4.42 | 4.42 | 4.15 | 4.20 |  |
| C=CCCCCOc1ncc(-c2ccc(Cl)cc2OC)n1C | 4.44 | 4.43 | 4.46 | 4.30 | 4.33 | 4.17 |  | 4.37 |
| C=CCCCCOc1cc2ccccc2cc1-c1cnc(OCCCCC=C)n1C | 4.42 | 4.43 | 4.60 | 4.23 | 4.80 | 4.40 | 4.48 |  |
| C=CCCCCOc1ccccc1-c1cnc(OCCCC=C)n1C | 4.55 | 5.15 | 5.40 | 4.72 | 5.52 | 5.52 | 5.30 |  |
| C=CCCCCCOc1ncc(-c2ccccc2OCCCCC=C)n1C | 4.15 | 4.20 | 4.49 | 4.10 | 4.21 | 4.20 | 4.12 |  |
| C=CCCCCOc1ncc(-c2cccc(OC)c2OC)n1C | 4.44 | 4.55 | 4.96 | 4.57 | 4.37 | 4.46 |  | 4.57 |
| Cn1c2cnc1OCCCCCCCCOc1cc3ccccc3cc1-2 | 4.60 | 4.72 | 4.80 | 4.64 | 4.59 | 4.49 | 4.62 |  |
| C=CCCCCOc1nc(-c2ccccc2OC)cn1C | 4.07 | 4.11 | 4.09 | < 4.00 | 4.04 | < 4.00 |  | 4.16 |
| C=CCCCCOc1cc(F)ccc1-c1cnc(OCCC=C)n1C | 4.19 | 4.23 | 4.35 | 4.08 | 4.13 | < 4.00 | < 4.00 |  |
| C=CCCOc1ccccc1-c1cnc(S(=O)(=O)c2ccccc2)n1C | 4.38 | 4.17 | 4.49 | 4.22 | 4.14 | < 4.00 | < 4.00 |  |
| C=CCCCCOc1ccc(C)cc1-c1cnc(OCCC=C)n1C | 4.23 | 4.28 | 4.39 | 4.08 | 4.23 | 4.03 | 4.48 |  |
| C=CCCCCOc1ncc(-c2ccccc2OC)n1C | 4.62 | 5.30 | 5.40 | 4.89 | 5.30 | 5.30 | 5.05 |  |
| Cn1c2cnc1OCCCCCCCCCCOc1ccccc1-2 | 4.51 | 4.62 | 4.48 | 4.51 | 4.32 | 4.39 | 4.51 |  |
